Laboratory results: ChEMBL document CHEMBL1147959, “N- and S-alpha-l-arabinopyranosyl[1,2,4]triazolo[3,4-b][1,3,4]thiadiazoles. First synthesis and biological evaluation” (2007)
In brackets after ≈: the same amount, converted by molar mass.

Columns and labels:
Assay type in all cases: functional
Bacillus subtilis [1] = assay: Antibacterial activity against Bacillus subtilis ATCC 6633 by broth dilution method
In short: (§1)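 MIC by twofold serial broth dilution. Compounds were dissolved in DMSO as a 1.6 mg/mL stock and diluted in Mueller-Hinton broth or Sabouraud dextrose broth to 800, 400, 200, 100, 50, 25, 12.5, 6.25, 3.12, 1.56 and 0.78. A control of inoculated broth with DMSO alone at the same dilutions was included. Gentamycin and griseofulvin served as reference drugs.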

Aspergillus fumigatus [2] = assay: Antifungal activity against Aspergillus fumigatus ATCC 96918 by broth dilution method
In short: (§2)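 MIC by twofold serial broth dilution. Compounds were dissolved in DMSO at 1.6 mg/mL as stock. Dilutions in Mueller–Hinton broth and Sabouraud dextrose broth ran from 800 down to 0.78. Inoculated broth containing DMSO alone at the same dilutions served as control. Gentamycin and griseofulvin were the reference drugs.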

Escherichia coli [3] = assay: Antibacterial activity against Escherichia coli ATCC 23556 at 5 mg/mL by diffusion agar method; conditions: read-out: IZ
In short: (§3)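 Agar diffusion. Compounds and standard drugs were dissolved in DMSO at 5 mg/mL and diluted to 5, 2.5 and 1 mg/mL. Hundred microlitres of each concentration was applied. Inhibition was scored against the control: 0.1–0.5 cm beyond control = +, 0.6–1.0 cm = ++, 1.0–1.5 cm = +++, 0 = not detected.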

Aspergillus fumigatus [4] = assay: Antifungal activity against Aspergillus fumigatus ATCC 96918 at 2.5 mg/mL by diffusion agar method; conditions: read-out: IZ; in short: as §3
Pseudomonas aeruginosa [5] = assay: Antibacterial activity against Pseudomonas aeruginosa ATCC 10145 at 5 mg/mL by diffusion agar method; conditions: read-out: IZ; in short: as §3
Penicillium italicum [6] = assay: Antifungal activity against Penicillium italicum ATCC 48114 at 2.5 mg/mL by diffusion agar method; conditions: read-out: IZ; in short: as §3
Pseudomonas aeruginosa [7] = assay: Antibacterial activity against Pseudomonas aeruginosa ATCC 10145 at 2.5 mg/mL by diffusion agar method; conditions: read-out: IZ; in short: as §3
Penicillium italicum [8] = assay: Antifungal activity against Penicillium italicum ATCC 48114 at 5 mg/mL by diffusion agar method; conditions: read-out: IZ; in short: as §3
Escherichia coli [9] = assay: Antibacterial activity against Escherichia coli ATCC 23556 by broth dilution method; in short: as §2
Pseudomonas aeruginosa [10] = assay: Antibacterial activity against Pseudomonas aeruginosa ATCC 10145 at 1 mg/mL by diffusion agar method; conditions: read-out: IZ; in short: as §3
Bacillus subtilis [11] = assay: Antibacterial activity against Bacillus subtilis ATCC 6633 at 2.5 mg/mL by diffusion agar method; conditions: read-out: IZ; in short: as §3
Pseudomonas aeruginosa [12] = assay: Antibacterial activity against Pseudomonas aeruginosa ATCC 10145 by broth dilution method; in short: as §1
Aspergillus fumigatus [13] = assay: Antifungal activity against Aspergillus fumigatus ATCC 96918 at 5 mg/mL by diffusion agar method; conditions: read-out: IZ; in short: as §3
Aspergillus fumigatus [14] = assay: Antifungal activity against Aspergillus fumigatus ATCC 96918 at 1 mg/mL by diffusion agar method; conditions: read-out: IZ; in short: as §3
[15] = test system: Syncephalastrum racemosum; assay: Antifungal activity against Syncephalastrum racemosum ATCC 18192 at 2.5 mg/mL by diffusion agar method; conditions: read-out: IZ; in short: as §3
Escherichia coli [16] = assay: Antibacterial activity against Escherichia coli ATCC 23556 at 2.5 mg/mL by diffusion agar method; conditions: read-out: IZ; in short: as §3
Bacillus subtilis [17] = assay: Antibacterial activity against Bacillus subtilis ATCC 6633 at 5 mg/mL by diffusion agar method; conditions: read-out: IZ; in short: as §3
Staphylococcus aureus [18] = assay: Antibacterial activity against Staphylococcus aureus ATCC 25923 at 2.5 mg/mL by diffusion agar method; conditions: read-out: IZ; in short: as §3
[19] = test system: Syncephalastrum racemosum; assay: Antifungal activity against Syncephalastrum racemosum ATCC 18192 by broth dilution method; in short: as §2
Staphylococcus aureus [20] = assay: Antibacterial activity against Staphylococcus aureus ATCC 25923 at 5 mg/mL by diffusion agar method; conditions: read-out: IZ; in short: as §3
Staphylococcus aureus [21] = assay: Antibacterial activity against Staphylococcus aureus ATCC 25923 at 1 mg/mL by diffusion agar method; conditions: read-out: IZ; in short: as §3
Bacillus subtilis [22] = assay: Antibacterial activity against Bacillus subtilis ATCC 6633 at 1 mg/mL by diffusion agar method; conditions: read-out: IZ; in short: as §3
[23] = test system: Syncephalastrum racemosum; assay: Antifungal activity against Syncephalastrum racemosum ATCC 18192 at 5 mg/mL by diffusion agar method; conditions: read-out: IZ; in short: as §3
Staphylococcus aureus [24] = assay: Antibacterial activity against Staphylococcus aureus ATCC 25923 by broth dilution method; in short: as §2
Penicillium italicum [25] = assay: Antifungal activity against Penicillium italicum ATCC 48114 by broth dilution method; in short: as §2
Candida albicans [26] = assay: Antimicrobial activity against Candida albicans ATCC 14053 at 2.5 mg/mL by diffusion agar method; conditions: read-out: IZ; in short: as §3
Escherichia coli [27] = assay: Antibacterial activity against Escherichia coli ATCC 23556 at 1 mg/mL by diffusion agar method; conditions: read-out: IZ; in short: as §3
Candida albicans [28] = assay: Antimicrobial activity against Candida albicans ATCC 14053 at 5 mg/mL by diffusion agar method; conditions: read-out: IZ; in short: as §3
Candida albicans [29] = assay: Antimicrobial activity against Candida albicans ATCC 14053 at 1 mg/mL by diffusion agar method; conditions: read-out: IZ; in short: as §3
Candida albicans [30] = assay: Antimicrobial activity against Candida albicans ATCC 14053 by broth dilution method; in short: as §2
[31] = test system: Syncephalastrum racemosum; assay: Antifungal activity against Syncephalastrum racemosum ATCC 18192 at 1 mg/mL by diffusion agar method; conditions: read-out: IZ; in short: as §3
Penicillium italicum [32] = assay: Antifungal activity against Penicillium italicum ATCC 48114 at 1 mg/mL by diffusion agar method; conditions: read-out: IZ; in short: as §3

Compound | MIC (Bacillus subtilis [1]) [µg/mL] | MIC (Aspergillus fumigatus [2]) [µg/mL] | zone of inhibition at 5000 µg/mL (Escherichia coli [3]) [mm] | zone of inhibition at 2500 µg/mL (Aspergillus fumigatus [4]) [mm] | zone of inhibition at 5000 µg/mL (Pseudomonas aeruginosa [5]) [mm] | zone of inhibition at 2500 µg/mL (Penicillium italicum [6]) [mm] | zone of inhibition at 2500 µg/mL (Pseudomonas aeruginosa [7]) [mm] | zone of inhibition at 5000 µg/mL (Penicillium italicum [8]) [mm] | MIC (Escherichia coli [9]) [µg/mL] | zone of inhibition at 1000 µg/mL (Pseudomonas aeruginosa [10]) [mm] | zone of inhibition at 2500 µg/mL (Bacillus subtilis [11]) [mm] | MIC (Pseudomonas aeruginosa [12]) [µg/mL] | zone of inhibition at 5000 µg/mL (Aspergillus fumigatus [13]) [mm] | zone of inhibition at 1000 µg/mL (Aspergillus fumigatus [14]) [mm] | zone of inhibition at 2500 µg/mL [15] [mm] | zone of inhibition at 2500 µg/mL (Escherichia coli [16]) [mm] | zone of inhibition at 5000 µg/mL (Bacillus subtilis [17]) [mm] | zone of inhibition at 5000 µg/mL (Staphylococcus aureus [20]) [mm] | MIC (Staphylococcus aureus [24]) [µg/mL] | MIC (Penicillium italicum [25]) [µg/mL] | also measured
CC(=O)O[C@@H]1[C@@H](OC(C)=O)[C@H](Sc2nnc3sc(-c4ccc(Cl)cc4)nn23)OC[C@@H]1OC(C)=O | 25 (≈ 47.4 µM) | 25 (≈ 47.4 µM) | 1 | 1 | 1 | 1 | 1 | 1 | 1600 (≈ 3040 µM) | 1 | 1 | 12.5 (≈ 23.7 µM) | 1 | 1 | 1 | 1 | 1 | 1 | 25 (≈ 47.4 µM) | 1600 (≈ 3040 µM) | zone of inhibition at 2500 µg/mL (Staphylococcus aureus [18]): 1 mm; MIC [19]: 1600 µg/mL (≈ 3040 µM); zone of inhibition at 1000 µg/mL (Staphylococcus aureus [21]): 1 mm; zone of inhibition at 1000 µg/mL (Bacillus subtilis [22]): 1 mm; zone of inhibition at 5000 µg/mL [23]: 1 mm
O=C(N[C@H](CO)[C@H](O)c1ccc([N+](=O)[O-])cc1)C(Cl)Cl [CHLORAMPHENICOL] |  |  | 6 |  | 10 |  | 10 |  |  | 6 | 10 |  |  |  |  | 6 | 10 | 6 |  |  | zone of inhibition at 2500 µg/mL (Candida albicans [26]): 6 mm; zone of inhibition at 1000 µg/mL (Escherichia coli [27]): 6 mm; zone of inhibition at 5000 µg/mL (Candida albicans [28]): 6 mm; zone of inhibition at 2500 µg/mL (Staphylococcus aureus [18]): 6 mm; zone of inhibition at 1000 µg/mL (Staphylococcus aureus [21]): 6 mm; zone of inhibition at 1000 µg/mL (Bacillus subtilis [22]): 6 mm; zone of inhibition at 1000 µg/mL (Candida albicans [29]): 6 mm
CC(=O)O[C@@H]1[C@@H](OC(C)=O)[C@H](n2nc3sc(-c4ccc(Cl)cc4)nn3c2=S)OC[C@@H]1OC(C)=O |  |  | 1 |  |  |  |  | 1 | > 1600 |  |  |  |  |  |  |  |  | 1 | > 1600 | > 1600 | 
COC1=CC(=O)C[C@@H](C)[C@]12Oc1c(Cl)c(OC)cc(OC)c1C2=O [GRISEOFULVIN] |  | 50 (≈ 142 µM) |  |  |  |  |  |  |  |  |  |  |  |  |  |  |  |  |  | 50 (≈ 142 µM) | MIC [19]: 50 µg/mL (≈ 142 µM); MIC (Candida albicans [30]): 50 µg/mL (≈ 142 µM)
CN(C/C=C/C#CC(C)(C)C)Cc1cccc2ccccc12 [TERBINAFINE] |  |  |  | 10 |  | 10 |  | 10 |  |  |  |  | 10 | 6 | 10 |  |  |  |  |  | zone of inhibition at 1000 µg/mL [31]: 10 mm; zone of inhibition at 5000 µg/mL [23]: 10 mm; zone of inhibition at 1000 µg/mL (Penicillium italicum [32]): 6 mm
GENTAMICIN | 1.56 |  |  |  |  |  |  |  | 12.5 |  |  | 12.5 |  |  |  |  |  |  | 3.12 |  | 
